Laboratory results reported in ChEMBL document CHEMBL3603742, “Design, synthesis and cytotoxicity studies of dithiocarbamate ester derivatives of emetine in prostate cancer cell lines” (Bioorg Med Chem, 2015).

Columns and labels:
Assay type in all cases: functional, cell-based
LNCaP [1] = assay: Cytotoxicity against human LNCAP cells after 3 days by MTT assay; conditions: 72 h
Outline: (§1)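 Human prostate lines from ATCC were kept in log phase in RPMI with 10% FBS, 1% L-glutamine and 1% penicillin-streptomycin at 37 °C, 5% CO2. PC3 and DU145 were seeded at 2.5 X 10^3 cells/well and LNCaP at 6 X 10^3 cells/well, then left 24 h. Cells were exposed continuously to 0.01–10 μM (0.1% DMSO final; DMSO controls), with MTT viability read on days 3, 5 and 7.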

PC-3 [2] = assay: Cytotoxicity against human PC3 cells after 3 days by MTT assay; conditions: PC-3, 72 h; outline: as §1
DU-145 [3] = assay: Cytotoxicity against human DU145 cells after 3 days by MTT assay; conditions: DU-145, 72 h; outline: as §1
LNCaP [4] = assay: Cytotoxicity against human LNCAP cells after 5 days by MTT assay; conditions: 120 h; outline: as §1
PC-3 [5] = assay: Cytotoxicity against human PC3 cells after 5 days by MTT assay; conditions: PC-3, 120 h; outline: as §1
DU-145 [6] = assay: Cytotoxicity against human DU145 cells after 5 days by MTT assay; conditions: DU-145, 120 h; outline: as §1
DU-145 [7] = assay: Cytotoxicity against human DU145 cells after 7 days by MTT assay; conditions: DU-145, 168 h; outline: as §1
LNCaP [8] = assay: Cytotoxicity against human LNCAP cells after 7 days by MTT assay; conditions: 168 h; outline: as §1
PC-3 [9] = assay: Cytotoxicity against human PC3 cells after 7 days by MTT assay; conditions: PC-3, 168 h; outline: as §1

`CC[C@H]1CN2CCc3cc(OC)c(OC)cc3[C@@H]2C[C@@H]1C[C@@H]1c2cc(OC)c(OC)cc2CCN1C(=S)S` was tested, and the IC50 (LNCaP [1]) was 0.565 µM, the IC50 (PC-3 [2]) was 0.442 µM and the IC50 (DU-145 [3]) was 0.377 µM. For the same molecule, the IC50 (LNCaP [4]) was 0.088 µM, the IC50 (PC-3 [5]) was 0.091 µM and the IC50 (DU-145 [6]) was 0.08 µM. It also gave an IC50 (DU-145 [7]) of 0.079 µM.
With `CC[C@H]1CN2CCc3cc(OC)c(OC)cc3[C@@H]2C[C@@H]1C[C@@H]1c2cc(OC)c(OC)cc2CCN1C(=S)SCc1ccccc1` the IC50 (PC-3 [2]) was 2.54 µM, the IC50 (DU-145 [3]) was 2.74 µM and the IC50 (LNCaP [4]) was 1.89 µM. For the same molecule, the IC50 (PC-3 [5]) was 2.02 µM, the IC50 (DU-145 [6]) was 2.07 µM and the IC50 (LNCaP [8]) was 1.31 µM. It also gave an IC50 (DU-145 [7]) of 1.98 µM.
`CCCCCCSC(=S)N1CCc2cc(OC)c(OC)cc2[C@H]1C[C@H]1C[C@H]2c3cc(OC)c(OC)cc3CCN2C[C@@H]1CC` was tested, and the IC50 (LNCaP [1]) was 3.66 µM, the IC50 (PC-3 [2]) was 5.98 µM and the IC50 (DU-145 [3]) was 3.66 µM. It also gave an IC50 (LNCaP [4]) of 1.61 µM, an IC50 (PC-3 [5]) of 3.21 µM and an IC50 (DU-145 [6]) of 3.19 µM. The IC50 (LNCaP [8]) was 1.59 µM, the IC50 (PC-3 [9]) was 3.03 µM and the IC50 (DU-145 [7]) was 2.3 µM.
Molecule `CC[C@H]1CN2CCc3cc(OC)c(OC)cc3[C@@H]2C[C@@H]1C[C@@H]1c2cc(OC)c(OC)cc2CCN1C(=S)SCCCCC(=O)OC` has an IC50 (LNCaP [1]) of 4.79 µM, an IC50 (PC-3 [2]) of 8.26 µM and an IC50 (DU-145 [3]) of 3.22 µM. It also gave an IC50 (LNCaP [4]) of 2.31 µM, an IC50 (PC-3 [5]) of 4.86 µM and an IC50 (DU-145 [6]) of 3.15 µM. The IC50 (LNCaP [8]) was 1.76 µM, the IC50 (PC-3 [9]) was 4.36 µM and the IC50 (DU-145 [7]) was 2.25 µM.
Molecule `CC[C@H]1CN2CCc3cc(OC)c(OC)cc3[C@@H]2C[C@@H]1C[C@@H]1c2cc(OC)c(OC)cc2CCN1C(=S)SCCC(N)=O` has an IC50 (LNCaP [1]) of 9.22 µM, an IC50 (PC-3 [2]) of over 10 µM and an IC50 (DU-145 [3]) of over 10 µM. The IC50 (LNCaP [4]) was 4.73 µM, the IC50 (PC-3 [5]) was 6.56 µM and the IC50 (DU-145 [6]) was over 10 µM. The IC50 (LNCaP [8]) was 3.39 µM, the IC50 (PC-3 [9]) was 5.2 µM and the IC50 (DU-145 [7]) was over 10 µM.
With `CC[C@H]1CN2CCc3cc(OC)c(OC)cc3[C@@H]2C[C@@H]1C[C@@H]1c2cc(OC)c(OC)cc2CCN1C(=S)SCC(=O)Nc1ccc(Br)cc1` the IC50 (LNCaP [1]) was 5.28 µM, the IC50 (PC-3 [2]) was 3.87 µM and the IC50 (DU-145 [3]) was 5.65 µM. The IC50 (LNCaP [4]) was 2.19 µM, the IC50 (PC-3 [5]) was 2.77 µM and the IC50 (DU-145 [6]) was 2.8 µM. The IC50 (LNCaP [8]) was 1.7 µM, the IC50 (PC-3 [9]) was 1.51 µM and the IC50 (DU-145 [7]) was 1.6 µM.
`CC[C@H]1CN2CCc3cc(OC)c(OC)cc3[C@@H]2C[C@@H]1C[C@@H]1c2cc(OC)c(OC)cc2CCN1C(=S)SCC(=O)c1ccc(Cl)cc1` was tested, and the IC50 (LNCaP [1]) was 5.72 µM, the IC50 (PC-3 [2]) was 3.59 µM and the IC50 (DU-145 [3]) was 3.17 µM. The IC50 (LNCaP [4]) was 2.31 µM, the IC50 (PC-3 [5]) was 2.7 µM and the IC50 (DU-145 [6]) was 3.2 µM. For the same molecule, the IC50 (LNCaP [8]) was 1.95 µM, the IC50 (PC-3 [9]) was 2.69 µM and the IC50 (DU-145 [7]) was 2.45 µM.
With `CCOC(=O)c1ccc(NC(=O)CSC(=S)N2CCc3cc(OC)c(OC)cc3[C@H]2C[C@H]2C[C@H]3c4cc(OC)c(OC)cc4CCN3C[C@@H]2CC)cc1` the IC50 (LNCaP [1]) was 4.67 µM, the IC50 (PC-3 [2]) was 4.36 µM and the IC50 (DU-145 [3]) was 5.16 µM. The IC50 (LNCaP [4]) was 2.72 µM, the IC50 (PC-3 [5]) was 2.71 µM and the IC50 (DU-145 [6]) was 2.9 µM. For the same molecule, the IC50 (LNCaP [8]) was 1.66 µM, the IC50 (PC-3 [9]) was 1.9 µM and the IC50 (DU-145 [7]) was 2.47 µM.
`CC[C@H]1CN2CCc3cc(OC)c(OC)cc3[C@@H]2C[C@@H]1C[C@@H]1c2cc(OC)c(OC)cc2CCN1C(=S)SCCN1C(=O)c2ccccc2C1=O` gave an IC50 (LNCaP [1]) of 3.22 µM, an IC50 (PC-3 [2]) of 3.21 µM and an IC50 (DU-145 [3]) of 3.81 µM. It also gave an IC50 (LNCaP [4]) of 2.8 µM, an IC50 (PC-3 [5]) of 2.77 µM and an IC50 (DU-145 [6]) of 3.58 µM. The IC50 (LNCaP [8]) was 2.3 µM, the IC50 (PC-3 [9]) was 2.38 µM and the IC50 (DU-145 [7]) was 3.05 µM.
Work on `CC[C@H]1CN2CCc3cc(OC)c(OC)cc3[C@@H]2C[C@@H]1C[C@H]1NCCc2cc(OC)c(OC)cc21` [EMETINE] yielded an IC50 (LNCaP [1]) of 0.037 µM, an IC50 (LNCaP [4]) of 0.027 µM and an IC50 (LNCaP [8]) of 0.037 µM.
